Compounds with a hit are over-represented: about 2.2% of the library has one in this group of screens.
Redox H2O2 prof – compounds producing H2O2 with reducing agent – biochemical, NIH compound library profiling, artefact control for MLSCN library redox annotation, primary screen; DTT-dependent redox cycling H2O2, phenol red/HRP absorbance; 100% = 100 µM peroxide control, 0% = buffer; actives 0.03% (n = 200,000); activation, % at 10 µM;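 active means activation of at least 50% relative to the plate's high and low controls in the primary single-dose screen; inactive means activation below 50%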;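 further: compound incubated with DTT at 0.8 mM final as the reducing agent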
Arbovirus inh – antivirals against arbovirus infection. arbovirus infection cell-based antiviral screen. inhibition, % at 10 µM. actives 0.37% (n = 200,000). AID 1251; in the data active means inhibition above about 30%
RBBP9 inh – blocks human serine hydrolase RBBP9. inhibition, % at 7.94 µM. recombinant RBBP9, FP-Rh probe fluorescence polarization. actives 0.2% (n = 220,000). O75884;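 active means inhibition above the campaign mean of all tested compounds plus 3 SD, cut at about 14% in these data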
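system = RBBP9 protein | input = RBBP9 at 2.5 µM in dispensed solution, before mixing | measured by = fluorescence polarization (mP), excitation 525 nm, emission 598 nm | incubation = enzyme-compound preincubation 30 min, then probe labeling 45 min, 25 °C | buffer or medium = Tris-NaCl-Pluronic buffer, pH 8.0 | compound = single dose 7.94 µM | also added = FP-Rh probe, 375 nM dispensing solution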
p97 ATPase inh – human p97 ATPase inhibition; AID 1481; P55072; actives 0.42% (n = 220,000); recombinant p97 ATPase, Kinase-Glo ATP luminescence, 3 h; inhibition, % at 8 µM; in the data active means inhibition above about 15%
PKD1 kinase inh – inhibitors of human PKD1 kinase. AID 797. actives 0.056% (n = 200,000). PKD1 kinase fluorescence polarization assay. Q15139. inhibition, % (test concentration not listed); in the data active means inhibition above about 50%
Wee1 degr inh – inhibitors of human Wee1 degradation. P30291. HeLa Luc-Wee1K328M stability, luciferase luminescence; 100% = proteasome inhibitor MG132 effect. reporter increase, % at 5 µM. actives 1.2% (n = 220,000);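 active means activation above the mean of all tested compounds plus 3 SD, set per screening run, cut at about 8.8% in these data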;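 further: cells exposed to compound for 20 h before luminescence read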
A number is an active result; 0 = inactive; - = no result shown.

SMILES	Redox H2O2 prof	Arbovirus inh	RBBP9 inh	p97 ATPase inh	PKD1 kinase inh	Wee1 degr inh
c1ccc2sc(NCC3CCCO3)nc2c1 (stereo unspecified)	0	0	0	0	0	9.4
CCCN1C(=O)C2(C(C(=O)c3ccc(C)o3)=C(O)C(=O)N2CCCOC)c2ccccc21 (stereo unspecified)	-	-	0	0	-	0
Cc1ccc(NC(=O)C23CCC(C)(C(=O)[C@H]2Br)C3(C)C)cc1 (stereo partly specified)	-	-	0	0	-	10.3
CCOc1ccc(N(CC(=O)NC2CCCC2)S(=O)(=O)c2c(C)[nH]c(=O)[nH]c2=O)cc1	0	0	0	0	0	0
O=C(CSc1ncn[nH]1)N1CCN(S(=O)(=O)c2ccccc2)CC1	0	0	0	0	0	10.8
CC(C)CNS(=O)(=O)c1ccc(OCC(=O)Nc2ccc(F)cc2F)cc1	0	0	0	0	0	9.0
CC1CCN(C(=S)c2ccc(N(C)C)cc2)CC1	0	0	0	0	0	0
Cc1nnc(NC(=O)C2COc3ccccc3O2)s1 (stereo unspecified)	0	0	0	0	0	0
CC(C)(C)NC(=O)C(Cc1ccccc1)NS(=O)(=O)c1ccc2c(c1)CCC(=O)N2 (stereo unspecified)	0	0	0	0	0	0
Cc1ccccc1OCCCCc1c(C)n[nH]c1C	0	0	0	0	0	10.1
O=C(O)c1cc(-c2ccc(/C=N/Nc3ccc([N+](=O)[O-])cn3)o2)ccc1Cl	0	31.3	0	0	0	0
COc1ccc(CCN2C(=O)CS/C2=N\NC(=O)c2cccs2)cc1OC	0	0	0	0	0	0
N/C(=N\OC(=O)Cc1ccc(Cl)cc1)c1ccncc1	0	0	0	0	0	8.9
COc1cccc2c1C(=O)c1c(O)c3c(c(O)c1C2=O)C[C@@](O)(C(=O)CO)C[C@@H]3O[C@H]1C[C@H](N)[C@H](O)[C@H](C)O1	0	0	0	0	75	0
CC(=O)Nc1ccc(S(=O)(=O)NCCCN2CCN(Cc3ccccc3)CC2)cc1Cl	-	-	0	0	-	0
COCCCNc1nc(-c2ccncc2)nc2ccccc12	0	32.6	0	0	0	0
Fc1cccc(Nc2nc(Cl)nc(Cl)n2)c1	0	0	0	0	0	0
O=C(CCCCCNc1nc(=S)[nH]c2ccccc12)NCCc1ccccc1	0	0	0	0	0	0
Cc1ccccc1NC(=O)c1ccc([N+](=O)[O-])o1	0	0	0	0	0	9.0
COCCOc1nc2ccccc2nc1C	0	0	0	0	0	0
CCOC(=O)c1sc(-c2ccccc2)cc1NC(=O)Nc1ccc([N+](=O)[O-])cc1	0	0	0	0	0	0
CC(=O)C1=C(c2cccc([N+](=O)[O-])c2)N(C(C)=O)n2c(C)nnc2S1	0	0	0	0	0	10.0
O=C(CNC(=O)c1ccc(N2C(=O)c3ccccc3C2=O)cc1)OCC(=O)c1ccc(Cl)cc1	0	0	0	0	0	0
CCOC(=O)N1CCN(c2ncnc3nc[nH]c23)CC1	0	0	0	0	0	0
Cc1cc(C(=O)OCC(=O)Nc2cccc(S(=O)(=O)N(C)C)c2)c2ccccc2n1	0	0	0	0	0	11
SMILES	Redox H2O2 prof	Arbovirus inh	RBBP9 inh	p97 ATPase inh	PKD1 kinase inh	Wee1 degr inh
CC(C)Oc1ccc(Cc2cnc(=S)[nH]c2N)cc1	0	0	0	0	0	0
NNC(=O)COc1ccccc1[N+](=O)[O-]	0	0	0	0	0	0
COc1ccc(Nc2ccnc3ccccc23)cc1	0	0	0	0	0	0
COCCCNC(=O)c1cc2cc(Br)ccc2oc1=O	0	0	0	0	0	0
CCOC(=O)c1cc(CC)sc1/N=C/c1c(O)ccc2ccccc12	0	0	0	0	0	9.2
CC(C)(C)c1ccc(C(=O)NN2C(=O)CSC2=S)cc1	-	-	0	0	-	11
CCC(=O)Nc1ccc(S(=O)(=O)N2CCOCC2)cc1	0	0	0	0	0	0
O=S(=O)(N/N=C/c1ccc(N2CCOCC2)cc1)c1ccc(Br)cc1	0	0	0	0	0	0
